According to ChEMBL document CHEMBL4145692, “Discovery of a Locally and Orally Active CXCL12 Neutraligand (LIT-927) with Anti-inflammatory Effect in a Murine Model of Allergic Airway Hypereosinophilia” (J Med Chem, 2018):
In brackets after ≈: the same amount, converted by molar mass. Activity calls are given as the source filed them. The calls are words filed in the database; no cut-off is given here.

Columns and labels:
[1] = Kinetic solubility in pH 7.4 HEPES-BSA buffer at 5 uM incubated for 24 hrs at 20 degC by HPLC method; assay type: physicochemical; details: read-out: Kinetic_solubility
Method in brief: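 Compound added from 10 mM DMSO stock to 5 μM in pH 7.4 HEPES-BSA buffer (1 g/L BSA), shaken 24 h at 20 °C. After centrifugation, supernatant concentration measured by HPLC against 5 and 10 μM standards.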

[2] = molecular target: T1, Stromal cell-derived factor 1 (Homo sapiens, UniProt P48061); assay: Binding affinity to Texas Red-labelled CXCL12 (unknown origin) assessed as inhibition of CXCL12-Texas Red binding to EGFP-labeled human CXCR4 expressed in HEK293 cell membranes pre-incubated for 1 hr by FRET-based binding assay
Method in brief: (§1)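 HEK-293 cells stably expressing human EGFP-CXCR4, 10⁶ cells/ml in HEPES buffer pH 7.4 with 0.1% BSA, 21 °C. CXCL12-Texas Red (100 nM) was preincubated 1 h at room temperature with compound or DMSO, then added at t=150 s. FRET read as loss of EGFP emission at 510 nm (excitation 470 nm) up to equilibrium. Ki from dose-response curves.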

[3] = molecular target: T1, Stromal cell-derived factor 1; assay: Binding affinity to Texas Red-labelled CXCL12 (unknown origin) assessed as inhibition of CXCL12-Texas Red binding to EGFP-labeled human CXCR4 expressed in HEK293 cell membranes at 30 uM pre-incubated for 1 hr by FRET-based binding assay; method in brief: as §1
[4] = Chemical stability in pH 7.4 PBS buffer assessed as parent compound remaining at 10 uM incubated for 24 hrs by RP-HPLC method; assay type: physicochemical; details: read-out: Stability
Method in brief: (§2)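 Compound diluted from DMSO stock to 10 μM final (1% DMSO) in PBS pH 7.4, or in PBS with 10% w/w (2-hydroxypropyl)-β-cyclodextrin. Sampled at t0, 2, 4, 6 and 24 h and injected directly onto RP-HPLC. Percent remaining relative to t0 from peak area.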

[5] = Thermodynamic solubility in pH 7.4 PBS buffer incubated for 24 hrs at 22 degC by HPLC method; assay type: physicochemical; details: read-out: Therm_solubility
Method in brief: (§3)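 Powder dissolved to saturation in pH 7.4 PBS (100 mM sodium phosphate, 150 mM NaCl), or in PBS with 10% Cdx, and shaken 24 h. After centrifugation, supernatant quantified by HPLC against a per-compound calibration line prepared from the DMSO stock.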

[6] = Thermodynamic solubility in pH 7.4 PBS/Cdx buffer incubated for 24 hrs at 22 degC by HPLC method; assay type: physicochemical; details: read-out: Therm_solubility; method in brief: as §3
Mus musculus [7] = assay: Inhibition of macrophages infiltration in Balb/c mouse model of 8 day model of allergic eosinophilic airway inflammation at 300 nmol/kg dosed intranasally 2 hrs before ovalbumin challenge by hemocytometry; assay type: functional, organism-based
[8] = Chemical stability in pH 7.4 PBS/Cdx buffer assessed as parent compound remaining at 10 uM incubated for 24 hrs by RP-HPLC method; assay type: physicochemical; details: read-out: Stability; method in brief: as §2
Mus musculus [9] = assay: Inhibition of lymphocytes infiltration in Balb/c mouse model of 8 day model of allergic eosinophilic airway inflammation at 300 nmol/kg dosed intranasally 2 hrs before ovalbumin challenge by hemocytometry; assay type: functional, organism-based
Method in brief: (§4)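 OVA/alum-sensitized Balb/c mice challenged intranasally with OVA on days 5–7. Compounds at 300 nmol/kg in 10% PBS/Cdx given intranasally 2 h before each challenge. BAL 24 h after the last challenge; eosinophils, neutrophils and lymphocytes counted by hemocytometer and differential cytospin; n=6/group.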

Mus musculus [10] = assay: Inhibition of eosinophil infiltration in Balb/c mouse model of 8 day model of allergic eosinophilic airway inflammation at 300 nmol/kg dosed intranasally 2 hrs before ovalbumin challenge by hemocytometry; assay type: functional; details: for inhibition in vivo at 0.3 µmol/kg: inhaled or nasal; method in brief: as §4
[11] = molecular target: T1, Stromal cell-derived factor 1; assay: Binding affinity to Texas Red-labelled CXCL12 (unknown origin) assessed as inhibition of CXCL12-Texas Red binding to EGFP-labeled human CXCR4 expressed in HEK293 cell membranes at 10 uM pre-incubated for 1 hr by FRET-based binding assay
Method in brief: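 FRET binding assay in EGFP-CXCR4 HEK-293 cells. Compound at 10 μM preincubated with CXCL12 before addition to the cells; binding read as EGFP emission at 510 nm after CXCL12-Texas Red addition. T134 (20 μM) used as control.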

[12] = molecular target: T1, Stromal cell-derived factor 1; assay: Binding affinity to Texas Red-labelled CXCL12 (unknown origin) assessed as inhibition of CXCL12-Texas Red binding to EGFP-labeled human CXCR4 expressed in HEK293 cell membranes at 5 uM pre-incubated for 1 hr by FRET-based binding assay; method in brief: as §1

T1 sequence (P48061 whole entry): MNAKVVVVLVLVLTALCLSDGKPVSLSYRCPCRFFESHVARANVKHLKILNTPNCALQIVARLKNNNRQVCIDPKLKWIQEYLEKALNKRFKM

| solubility kinetic at 24 h, 5 µM [1] | Ki [2] | SMILES | also measured |
| --- | --- | --- | --- |
| > 5 µM | > 10000 nM | COc1cc(/C=C/C(=O)c2ccncc2)ccc1O |  |
| > 5 µM | 430 nM | COc1cc(/C=C/C(=O)c2ccc(F)cc2)ccc1O |  |
| > 5 µM | > 10000 nM | COc1cc(/C=C/C(=O)c2cccnc2)ccc1O |  |
| > 5 µM |  | COc1cc(/C=C/C(=O)c2ccc(S(=O)(=O)O)cc2)ccc1O | inhibition [3]: 6% |
| 1.92 µM (≈ 0.569 µg/mL) | 25 nM | COc1cc(/C=C/C(=O)c2ccc(C(C)C)cc2)ccc1O |  |
| > 5 µM | > 10000 nM | COc1ccc(/C=C/C(=O)c2ccc(Cl)cc2)cc1OC |  |
| > 5 µM |  | COc1cc(/C=C/C(=O)c2cccc(Cl)c2)ccc1O | inhibition [3]: 25% |
| > 5 µM | > 5000 nM | COc1cc(/C=C(\C)C(=O)c2ccc(Cl)cc2)ccc1O |  |
| > 5 µM | > 10000 nM | COc1cc(/C=C/C(=O)c2ccc(Cl)cc2)ccc1N |  |
| 0.95 µM (≈ 0.289 µg/mL) |  | COc1cc(/C=C/C(=O)c2ccc3ccccc3c2)ccc1O | inhibition [3]: 5% |
| > 5 µM | 714 nM | COc1cc(/C=C/C(=O)c2ccc(Cl)c(Cl)c2)ccc1O |  |
| 0.36 µM (≈ 0.0982 µg/mL) | > 10000 nM | COc1cccc(/C=C/C(=O)c2ccc(Cl)cc2)c1 |  |
| > 5 µM | 107 nM | COc1cc(/C=C/C(=O)c2ccccc2Cl)ccc1O |  |
| > 5 µM | > 10000 nM | COc1cc(/C=C/C(=O)c2ccccc2)ccc1O | inhibition [11]: inactive |
| > 5 µM | 285 nM | COc1cc(/C=C/C(=O)c2ccc(C)cc2)ccc1O |  |
| > 5 µM | 5350 nM | COc1cc(/C=C/C(=O)c2ccc(C(=O)O)cc2)ccc1O |  |

| solubility kinetic at 24 h, 5 µM [1] | Ki [2] | SMILES | also measured |
| --- | --- | --- | --- |
| > 5 µM | 107 nM | COc1cc(/C=C/C(=O)c2ccc(I)cc2)ccc1O | remaining at 24 h, 10 µM [4]: 100%; solubility thermodynamic at 24 h [5]: 1.2 µM (≈ 0.456 µg/mL); solubility thermodynamic at 24 h [6]: 319 µM (≈ 121 µg/mL); inhibition (Mus musculus [7]): inactive; remaining at 24 h, 10 µM [8]: 100%; inhibition (Mus musculus [9]): inactive; inhibition in vivo at 0.3 µmol/kg (Mus musculus [10]): 36% |
| > 5 µM | 53 nM | COc1cc(/C=C/C(=O)c2cc(Cl)ccc2Cl)ccc1O |  |
| > 5 µM | 1780 nM | COc1ccc(C(=O)/C=C/c2ccc(O)c(OC)c2)cc1 |  |
| > 5 µM | 350 nM | O=C(/C=C/c1ccc(O)c(O)c1)c1ccc(Cl)cc1 |  |
| 2.6 µM (≈ 0.787 µg/mL) | > 10000 nM | COc1cc(/C(C)=C/C(=O)c2ccc(Cl)cc2)ccc1O |  |
| > 5 µM | > 10000 nM | COc1cc(/C=C/C(=O)c2ccc(Cl)cc2)ccc1[N+](=O)[O-] |  |
| > 5 µM |  | COc1cc(/C=C/C(=O)c2ccc([N+](=O)[O-])cc2)ccc1O | inhibition [3]: 30% |
| > 5 µM | 1070 nM | COc1cc(/C=C/C(=O)c2ccc(C(F)(F)F)cc2)ccc1O |  |
| > 5 µM | > 10000 nM | COc1ccc(/C=C/C(=O)c2ccc(Cl)cc2)cc1O |  |
| 4.72 µM (≈ 1.43 µg/mL) |  | CCOc1cc(/C=C/C(=O)c2ccc(Cl)cc2)ccc1O | inhibition [12]: 52% |
| > 5 µM | 44 nM | COc1cc(/C=C/C(=O)c2ccc(Br)cc2)ccc1O |  |
| > 5 µM | > 10000 nM | COc1cc(C(=O)/C=C/c2ccc(Cl)cc2)ccc1O |  |
| > 5 µM | 357 nM | Cl.NCCOc1cc(/C=C/C(=O)c2ccc(Cl)cc2)ccc1O | remaining at 24 h, 10 µM [4]: 100%; solubility thermodynamic at 24 h [5]: 4.2 µM; solubility thermodynamic at 24 h [6]: > 5000 µM; inhibition (Mus musculus [7]): inactive; remaining at 24 h, 10 µM [8]: 100%; inhibition (Mus musculus [9]): inactive; inhibition (Mus musculus [10]): inactive |
| > 5 µM | > 10000 nM | COc1cc(/C=C/C(=N/O)c2ccc(Cl)cc2)ccc1O |  |
| > 5 µM | 107 nM | COc1cc(/C=C/C(=O)c2ccc(Cl)cc2F)ccc1O |  |

Second part, the molecule before the results:

| SMILES | solubility kinetic at 24 h, 5 µM [1] | Ki [2] | also measured |
| --- | --- | --- | --- |
| O=C(/C=C/c1ccc(O)cc1)c1ccc(Cl)cc1 | > 5 µM | 625 nM |  |
| COc1cc(/C=C/C(=O)c2c(Cl)cccc2Cl)ccc1O | > 5 µM | 71 nM |  |
| COc1cc(C2CC(c3ccc(Cl)cc3)=NN2)ccc1O (stereo not drawn) | > 5 µM | 107 nM | remaining at 24 h, 10 µM [4]: 78%; solubility thermodynamic at 24 h [5]: 34.6 µM (≈ 10.5 µg/mL); solubility thermodynamic at 24 h [6]: > 3000 µM; inhibition (Mus musculus [7]): inactive; remaining at 24 h, 10 µM [8]: 98%; inhibition (Mus musculus [9]): inactive; inhibition in vivo at 0.3 µmol/kg (Mus musculus [10]): 39% |
| O=C(/C=C/c1ccc(O)c(C(=O)O)c1)c1ccc(Cl)cc1 | > 5 µM | > 10000 nM |  |
| Cl.NCCOCCOc1cc(/C=C2\Cc3cc(Cl)ccc3C2=O)ccc1O | > 5 µM | 496 nM | inhibition (Mus musculus [7]): inactive; inhibition (Mus musculus [9]): inactive |
| COc1cc(-c2cc(-c3ccc(Cl)cc3)nc(N)n2)ccc1O | > 5 µM | > 10000 nM |  |
| COc1cc(C2CC(c3ccc(Cl)cc3)=NN2C(C)=O)ccc1O (stereo not drawn) | > 5 µM | > 10000 nM |  |
| Cl.NCCOCCOc1cc(/C=C/C(=O)c2ccc(Cl)cc2)ccc1O | > 5 µM | 1070 nM |  |
| CNc1nc(-c2ccc(Cl)cc2)cc(-c2ccc(O)c(OC)c2)n1 | > 5 µM | > 10000 nM |  |
| COc1cc(/C=C2\CCc3cc(Cl)ccc3C2=O)ccc1O | > 5 µM |  | inhibition [11]: 70% |
| COc1cc(/C=C/C(=O)c2ccc(Cl)cc2Cl)ccc1O | > 5 µM | 48 nM |  |
| COc1cc(/C=C2\Cc3cc(Cl)ccc3C2=O)ccc1O | 0.88 µM (≈ 0.265 µg/mL) | 107 nM |  |
| COc1cc(-c2cc(-c3ccc(Cl)cc3)ncn2)ccc1O | 4.29 µM (≈ 1.34 µg/mL) |  | inhibition [12]: 30% |
| COc1cc(/C=C2\COc3cc(Cl)ccc3C2=O)ccc1O | > 5 µM | 357 nM | remaining at 24 h, 10 µM [4]: 100%; solubility thermodynamic at 24 h [5]: 0.5 µM (≈ 0.158 µg/mL); solubility thermodynamic at 24 h [6]: 933 µM (≈ 296 µg/mL); remaining at 24 h, 10 µM [8]: 100%; inhibition (Mus musculus [10]): inactive |
| COc1cc(-c2cc(-c3ccc(Cl)cc3)n[nH]2)ccc1O |  | > 10000 nM |  |
| COc1cc(/C=C/C(=O)c2cccc(Cl)c2Cl)ccc1O | > 5 µM | 357 nM |  |
| COc1cc(/C=C2\Oc3cc(Cl)ccc3C2=O)ccc1O | > 5 µM | 203 nM | remaining at 24 h, 10 µM [4]: 100%; solubility thermodynamic at 24 h [5]: 1.9 µM (≈ 0.575 µg/mL); solubility thermodynamic at 24 h [6]: 330 µM (≈ 99.9 µg/mL); remaining at 24 h, 10 µM [8]: 100%; inhibition (Mus musculus [10]): inactive |
| COCOc1ccc(/C=C/C(=O)c2ccc(Cl)cc2O)cc1OC |  |  | inhibition (Mus musculus [7]): inactive; inhibition (Mus musculus [9]): inactive |
| COc1cc(-c2cc(-c3ccc(Cl)cc3)nc(C)n2)ccc1O | > 5 µM | 1680 nM |  |
| COc1cc(CCC(=O)c2ccc(Cl)cc2)ccc1O |  | > 10000 nM |  |
| Cl.NCCOCCOCCOc1cc(/C=C/C(=O)c2ccc(Cl)cc2)ccc1O | > 5 µM | 475 nM |  |
| O=C(/C=C/c1ccc2c(c1)OCCO2)c1ccc(Cl)cc1 | > 5 µM | 1380 nM |  |
